Data reported in ChEMBL document CHEMBL5046221, “Identification of Pyrimidine-Based Lead Compounds for Understudied Kinases Implicated in Driving Neurodegeneration” (J Med Chem, 2022).

Key:
[1] = target: T1, Serine/threonine-protein kinase 17A (Homo sapiens, UniProt Q9UEE5); assay: Displacement of tracer K9 from NLuc fused DRAK1 (unknown origin) expressed in HEK293 cells by NanoBRET assay; format: cell-based
T1 sequence (Q9UEE5 whole entry): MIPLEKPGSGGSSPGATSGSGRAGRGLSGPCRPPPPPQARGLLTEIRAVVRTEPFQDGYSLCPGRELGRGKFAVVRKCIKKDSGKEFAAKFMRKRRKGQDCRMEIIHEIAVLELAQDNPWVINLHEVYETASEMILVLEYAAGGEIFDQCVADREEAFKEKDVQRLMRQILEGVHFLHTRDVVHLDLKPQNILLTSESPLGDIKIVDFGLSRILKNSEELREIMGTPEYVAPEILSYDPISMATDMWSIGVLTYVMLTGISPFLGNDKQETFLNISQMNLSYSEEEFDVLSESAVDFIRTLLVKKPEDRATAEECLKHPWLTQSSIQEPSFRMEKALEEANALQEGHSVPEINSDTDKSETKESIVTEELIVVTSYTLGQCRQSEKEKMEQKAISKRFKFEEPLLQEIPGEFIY

[2] = target: MAP/microtubule affinity-regulating kinase 3 (Homo sapiens, UniProt P27448); assay: Displacement of tracer K9 from NLuc fused MARK3 (unknown origin) expressed in HEK293 cells by NanoBRET assay; format: cell-based
[3] = target: T2, MAP/microtubule affinity-regulating kinase 4 (Homo sapiens, UniProt Q96L34); assay: Displacement of tracer K5 from NLuc fused MARK4 (unknown origin) expressed in HEK293 cells by NanoBRET assay; format: cell-based
T2 sequence (Q96L34 whole entry): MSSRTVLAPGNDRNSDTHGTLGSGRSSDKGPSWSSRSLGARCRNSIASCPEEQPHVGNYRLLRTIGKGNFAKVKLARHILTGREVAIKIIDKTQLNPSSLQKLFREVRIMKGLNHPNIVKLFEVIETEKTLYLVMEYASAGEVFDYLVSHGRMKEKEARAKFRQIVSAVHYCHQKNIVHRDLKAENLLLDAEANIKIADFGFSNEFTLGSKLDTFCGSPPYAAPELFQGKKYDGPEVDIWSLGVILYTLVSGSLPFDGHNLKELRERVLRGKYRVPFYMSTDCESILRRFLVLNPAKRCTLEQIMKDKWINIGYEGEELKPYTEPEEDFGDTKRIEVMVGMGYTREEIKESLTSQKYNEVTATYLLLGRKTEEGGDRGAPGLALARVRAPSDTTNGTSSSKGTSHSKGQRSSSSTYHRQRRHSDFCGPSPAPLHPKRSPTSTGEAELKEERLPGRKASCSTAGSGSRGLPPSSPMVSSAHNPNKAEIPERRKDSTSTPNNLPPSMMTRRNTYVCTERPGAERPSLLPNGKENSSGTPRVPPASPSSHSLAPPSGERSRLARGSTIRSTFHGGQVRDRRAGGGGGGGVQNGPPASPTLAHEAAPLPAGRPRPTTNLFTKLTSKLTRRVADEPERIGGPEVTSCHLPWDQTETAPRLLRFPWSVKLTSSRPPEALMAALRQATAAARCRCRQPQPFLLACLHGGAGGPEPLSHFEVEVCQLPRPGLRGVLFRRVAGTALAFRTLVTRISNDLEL

[4] = target: T3, Serine/threonine-protein kinase TBK1 (Homo sapiens, UniProt Q9UHD2); assay: Displacement of tracer K5 from NLuc fused TBK1 (unknown origin) expressed in HEK293 cells by NanoBRET assay; format: cell-based
T3 sequence (Q9UHD2 whole entry): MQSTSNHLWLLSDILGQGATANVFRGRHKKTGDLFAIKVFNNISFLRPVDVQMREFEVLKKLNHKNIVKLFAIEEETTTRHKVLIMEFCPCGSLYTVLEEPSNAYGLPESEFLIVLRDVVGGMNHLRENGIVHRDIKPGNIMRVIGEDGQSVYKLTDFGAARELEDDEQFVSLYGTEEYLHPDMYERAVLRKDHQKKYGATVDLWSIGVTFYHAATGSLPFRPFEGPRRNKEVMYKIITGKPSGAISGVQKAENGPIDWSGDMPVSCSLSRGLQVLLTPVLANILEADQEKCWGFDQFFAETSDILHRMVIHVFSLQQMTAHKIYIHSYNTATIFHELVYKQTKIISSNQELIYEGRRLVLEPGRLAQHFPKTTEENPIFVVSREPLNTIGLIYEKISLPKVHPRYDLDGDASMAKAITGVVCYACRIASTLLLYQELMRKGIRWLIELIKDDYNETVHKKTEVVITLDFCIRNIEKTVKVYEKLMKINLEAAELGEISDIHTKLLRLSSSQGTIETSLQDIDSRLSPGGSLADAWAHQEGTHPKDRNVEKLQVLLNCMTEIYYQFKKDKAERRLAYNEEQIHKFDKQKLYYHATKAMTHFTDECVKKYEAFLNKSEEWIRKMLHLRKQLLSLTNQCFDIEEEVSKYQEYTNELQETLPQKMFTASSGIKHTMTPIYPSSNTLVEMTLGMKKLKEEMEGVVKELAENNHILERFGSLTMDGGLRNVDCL
Outline: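 HEK293 cells grown in DMEM with 10% FBS at 37 °C, 5% CO2. NanoBRET assay run in dose–response per manufacturer's protocol with tracer K-5 at 0.5 μM. SEM calculated for assays run more than once.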

[5] = target: MAP kinase-interacting serine/threonine-protein kinase 2 (Homo sapiens, UniProt Q9HBH9); assay: Inhibition of full length recombinant human MKNK2 using myelin basic protein as substrate incubated for 40 mins in presence of [gamma-33P-ATP] by radiometric scintillation assay
Outline: (§1)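 Eurofins radiometric kinase assay run at ATP equal to Km for each kinase. 9-point dose–response in duplicate gives the IC50.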

[6] = target: Serine/threonine-protein kinase 32B (Homo sapiens, UniProt Q9NY57); assay: Inhibition of full length recombinant human YANK2 using casein as substrate incubated for 120 mins in presence of [gamma-33P-ATP] by radiometric scintillation assay
Outline: (§2)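 Eurofins radiometric enzymatic assay with ATP at Km for each kinase. IC50 was derived from a 9-point dose–response curve run in duplicate.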

[7] = Kinetic solubility of compound in PBS at pH 7.4 incubated for 24 hrs by chemiluminscent nitrogen detection method; format: physicochemical; conditions: buffer, pH 7.4, 24 h
Outline: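 Filtrates were quantified by total chemiluminescent nitrogen determination against a calibration curve, with correction for background nitrogen from DMSO and medium.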

[8] = Effective permeability in PBS at 7.4 incubated for 5 hrs by PAMPA analysis; format: ADME; conditions: pH 7.4, 5 h
Outline: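 PAMPA: DMSO stocks were diluted in PBS pH 7.4 and placed in the donor compartment, with PBS pH 7.4 in the acceptor, for 5 h. Both compartments were quantified by CLND against a calibration curve, with background nitrogen correction. Effective permeability was calculated from donor and acceptor concentrations using measured rather than assumed solubility.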

[9] = target: T4, Serine/threonine-protein kinase 17B (Homo sapiens) (UniProt O94768); assay: Inhibition of full length recombinant human DRAK2 using KKRPQRRYSNVF as substrate at 1 uM incubated for 120 mins in presence of [gamma-33P-ATP] by radiometric scintillation assay relative to control
T4 sequence (whole entry): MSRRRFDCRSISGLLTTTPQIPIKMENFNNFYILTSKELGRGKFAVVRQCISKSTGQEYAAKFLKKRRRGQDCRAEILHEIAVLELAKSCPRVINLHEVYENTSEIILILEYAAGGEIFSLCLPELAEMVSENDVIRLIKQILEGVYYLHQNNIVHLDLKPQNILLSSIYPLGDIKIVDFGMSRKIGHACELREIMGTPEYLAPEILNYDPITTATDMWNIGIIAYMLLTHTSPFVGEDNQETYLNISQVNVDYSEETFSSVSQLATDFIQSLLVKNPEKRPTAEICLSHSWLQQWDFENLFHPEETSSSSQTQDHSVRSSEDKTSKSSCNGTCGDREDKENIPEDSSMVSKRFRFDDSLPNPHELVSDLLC
Outline: (§3)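 Eurofins radiometric kinase assay with ATP at Km for each kinase. Compound was tested at a single 1 μM concentration in duplicate, and the result is reported as percent of control.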

[10] = target: Serine/threonine-protein kinase NIM1 (Homo sapiens, UniProt Q8IY84); assay: Inhibition of full length recombinant human NIM1 using KKKVSRSGLYRSPSMPENLNRPR as substrate incubated for 40 mins in presence of [gamma-33P-ATP] by radiometric scintillation assay; outline: as §2
[11] = target: T5, Leucine-rich repeat serine/threonine-protein kinase 2 (Homo sapiens, UniProt Q5S007); assay: Inhibition of recombinant human LRRK2 (970 to end residues) using RLGRDKYKTLRQIRQ as substrate incubated for 40 mins in presence of [gamma-33P-ATP] by radiometric scintillation assay; outline: as §1
[12] = target: Myosin light chain kinase 2, skeletal/cardiac muscle (Homo sapiens, UniProt Q9H1R3); assay: Inhibition of full length recombinant human MYLK2 using KKLNRTLSFAEPG as substrate incubated for 40 mins in presence of [gamma-33P-ATP] by radiometric scintillation assay; outline: as §2
[13] = target: T5, Leucine-rich repeat serine/threonine-protein kinase 2; assay: Inhibition of NanoLuc-fused LRRK2 (unknown origin) expressed in HEK293 cells incubated for 2 hrs by NanoBRET assay; format: cell-based
Outline: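 Cellular target engagement by NanoBRET in dose–response, done in singlicate by Carna Biosciences following the manufacturer's protocol. Compounds tested at concentrations up to 10 μM.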

[14] = Inhibition of human TTBK1 (1 to 479 residues) using Casein as substrate measured after 40 mins in presence of [gamma33P]ATP by scintillation counting method; outline: as §1
[15] = target: T6, Inhibitor of nuclear factor kappa-B kinase subunit epsilon (Homo sapiens, UniProt Q14164); assay: Inhibition of full length recombinant human IKKepsilon using casein as substrate incubated for 40 mins in presence of [gamma-33P-ATP] by radiometric scintillation assay; outline: as §1
T6 sequence (Q14164 whole entry): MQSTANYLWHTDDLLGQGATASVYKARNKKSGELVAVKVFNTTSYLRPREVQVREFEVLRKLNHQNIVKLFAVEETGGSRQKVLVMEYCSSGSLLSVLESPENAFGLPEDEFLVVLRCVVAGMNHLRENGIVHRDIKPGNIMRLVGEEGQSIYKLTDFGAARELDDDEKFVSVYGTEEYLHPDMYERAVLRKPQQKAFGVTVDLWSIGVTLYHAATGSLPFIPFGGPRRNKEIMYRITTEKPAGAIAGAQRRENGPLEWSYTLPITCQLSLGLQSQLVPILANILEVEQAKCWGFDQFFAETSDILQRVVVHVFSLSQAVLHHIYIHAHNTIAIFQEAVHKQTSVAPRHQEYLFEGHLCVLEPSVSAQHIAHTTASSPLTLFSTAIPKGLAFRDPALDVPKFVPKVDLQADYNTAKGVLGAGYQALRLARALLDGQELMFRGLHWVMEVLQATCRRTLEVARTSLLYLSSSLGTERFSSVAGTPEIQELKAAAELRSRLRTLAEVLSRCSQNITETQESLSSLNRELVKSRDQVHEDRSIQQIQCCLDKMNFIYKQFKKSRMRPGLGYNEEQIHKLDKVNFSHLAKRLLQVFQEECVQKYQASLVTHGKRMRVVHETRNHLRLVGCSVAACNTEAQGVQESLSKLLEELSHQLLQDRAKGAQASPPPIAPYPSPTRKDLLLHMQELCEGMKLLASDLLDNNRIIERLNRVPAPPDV

[16] = target: Death-associated protein kinase 3 (Homo sapiens, UniProt O43293); assay: Inhibition of recombinant human ZIPK (1 to 290 residues) using KKLNRTLSFAEPG as substrate measured after 40 mins in presence of [gamma33P]ATP by radiometric scintillation counting method; outline: as §2
[17] = target: T7, Macrophage colony-stimulating factor 1 receptor (Homo sapiens, UniProt P07333); assay: Inhibition of NanoLuc-fused CSF1R (unknown origin) expressed in HEK293 cells incubated for 2 hrs by NanoBRET assay; format: cell-based
[18] = target: T7, Macrophage colony-stimulating factor 1 receptor; assay: Inhibition of recombinant human FMS (538 to end residues) using KKKSPGEYVNIEFG as substrate measured after 40 mins in presence of [gamma33P]ATP by radiometric scintillation counting method; outline: as §1
[19] = target: T8, Non-receptor tyrosine-protein kinase TYK2 (Homo sapiens, UniProt P29597); assay: Inhibition of human TYK2 (875 to end residues) using GGMEDIYFEFMGGKKK as substrate measured after 40 mins in presence of [gamma33P]ATP by radiometric scintillation counting method; outline: as §2
[20] = target: Receptor tyrosine-protein kinase erbB-2 (Homo sapiens, UniProt P04626); assay: Inhibition of recombinant human ERBB2 (676 to 1255 residues) using poly(Glu:Tyr) as substrate incubated for 40 mins in presence of [gamma-33P-ATP] by radiometric scintillation assay; outline: as §2
[21] = target: T8, Non-receptor tyrosine-protein kinase TYK2; assay: Inhibition of NanoLuc-fused TYK2 (unknown origin) expressed in HEK293 cells incubated for 2 hrs by NanoBRET assay; format: cell-based
Outline: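 Cellular NanoBRET target-engagement assays were run by Carna Biosciences to the manufacturer's protocol. Dose–response was in singlicate, with compounds tested at concentrations up to 10 μM.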

[22] = target: Tyrosine-protein kinase JAK2 (Homo sapiens) (UniProt O60674); assay: Inhibition of recombinant human JAK2 (808 to end residues) using KTFCGTPEYLAPEVRREPRILSEEEQEMFRDFDYIADWC as substrate at 1 uM incubated for 40 mins in presence of [gamma-33P-ATP] by radiometric scintillation assay relative to control; outline: as §3

T7 sequence (P07333 whole entry, the tested form may be a part): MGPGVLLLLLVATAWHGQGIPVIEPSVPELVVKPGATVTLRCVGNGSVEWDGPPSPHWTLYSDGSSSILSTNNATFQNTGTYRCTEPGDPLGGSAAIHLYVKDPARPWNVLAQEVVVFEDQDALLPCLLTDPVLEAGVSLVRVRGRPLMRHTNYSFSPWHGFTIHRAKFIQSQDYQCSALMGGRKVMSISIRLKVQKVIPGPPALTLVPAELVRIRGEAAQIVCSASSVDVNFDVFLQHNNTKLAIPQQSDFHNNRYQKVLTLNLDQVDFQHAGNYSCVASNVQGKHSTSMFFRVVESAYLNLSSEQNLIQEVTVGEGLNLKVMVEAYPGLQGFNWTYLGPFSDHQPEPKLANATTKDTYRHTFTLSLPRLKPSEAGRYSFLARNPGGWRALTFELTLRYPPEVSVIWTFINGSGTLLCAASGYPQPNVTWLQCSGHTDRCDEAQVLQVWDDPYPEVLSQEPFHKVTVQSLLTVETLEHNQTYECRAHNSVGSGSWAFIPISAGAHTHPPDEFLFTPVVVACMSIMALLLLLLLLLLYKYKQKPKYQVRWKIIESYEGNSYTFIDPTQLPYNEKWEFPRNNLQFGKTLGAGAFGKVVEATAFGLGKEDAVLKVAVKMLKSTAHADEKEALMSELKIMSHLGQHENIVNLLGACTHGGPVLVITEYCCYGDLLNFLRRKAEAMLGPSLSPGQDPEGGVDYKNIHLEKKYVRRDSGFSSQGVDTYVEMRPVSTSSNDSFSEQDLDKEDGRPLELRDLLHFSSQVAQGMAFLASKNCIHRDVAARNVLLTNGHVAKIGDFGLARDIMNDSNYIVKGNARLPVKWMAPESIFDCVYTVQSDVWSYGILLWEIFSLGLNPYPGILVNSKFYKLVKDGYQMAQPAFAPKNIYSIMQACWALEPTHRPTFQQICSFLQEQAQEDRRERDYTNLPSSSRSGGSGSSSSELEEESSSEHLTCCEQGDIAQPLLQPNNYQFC
Chain of MAP/microtubule affinity-regulating kinase 3 (P27448 whole entry, the tested form may be a part): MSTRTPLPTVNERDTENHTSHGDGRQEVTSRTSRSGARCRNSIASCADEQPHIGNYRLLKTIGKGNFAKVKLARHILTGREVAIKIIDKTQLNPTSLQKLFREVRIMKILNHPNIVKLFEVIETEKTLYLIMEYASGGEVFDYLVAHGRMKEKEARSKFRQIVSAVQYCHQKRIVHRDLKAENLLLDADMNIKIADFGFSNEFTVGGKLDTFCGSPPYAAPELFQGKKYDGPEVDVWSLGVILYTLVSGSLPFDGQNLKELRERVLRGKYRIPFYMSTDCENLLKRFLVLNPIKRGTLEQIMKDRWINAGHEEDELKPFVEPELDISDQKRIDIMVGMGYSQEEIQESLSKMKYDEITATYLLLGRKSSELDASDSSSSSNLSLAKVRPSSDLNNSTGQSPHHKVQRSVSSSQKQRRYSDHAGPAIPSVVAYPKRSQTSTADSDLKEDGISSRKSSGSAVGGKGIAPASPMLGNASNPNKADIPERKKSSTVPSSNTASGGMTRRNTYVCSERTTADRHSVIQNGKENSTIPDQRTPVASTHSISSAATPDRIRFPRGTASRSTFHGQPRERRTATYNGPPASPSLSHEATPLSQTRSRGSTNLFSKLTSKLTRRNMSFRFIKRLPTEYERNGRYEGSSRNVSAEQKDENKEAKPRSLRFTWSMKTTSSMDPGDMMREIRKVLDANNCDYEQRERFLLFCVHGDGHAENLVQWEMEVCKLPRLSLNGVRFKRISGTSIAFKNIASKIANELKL
T5 sequence (Q5S007 whole entry): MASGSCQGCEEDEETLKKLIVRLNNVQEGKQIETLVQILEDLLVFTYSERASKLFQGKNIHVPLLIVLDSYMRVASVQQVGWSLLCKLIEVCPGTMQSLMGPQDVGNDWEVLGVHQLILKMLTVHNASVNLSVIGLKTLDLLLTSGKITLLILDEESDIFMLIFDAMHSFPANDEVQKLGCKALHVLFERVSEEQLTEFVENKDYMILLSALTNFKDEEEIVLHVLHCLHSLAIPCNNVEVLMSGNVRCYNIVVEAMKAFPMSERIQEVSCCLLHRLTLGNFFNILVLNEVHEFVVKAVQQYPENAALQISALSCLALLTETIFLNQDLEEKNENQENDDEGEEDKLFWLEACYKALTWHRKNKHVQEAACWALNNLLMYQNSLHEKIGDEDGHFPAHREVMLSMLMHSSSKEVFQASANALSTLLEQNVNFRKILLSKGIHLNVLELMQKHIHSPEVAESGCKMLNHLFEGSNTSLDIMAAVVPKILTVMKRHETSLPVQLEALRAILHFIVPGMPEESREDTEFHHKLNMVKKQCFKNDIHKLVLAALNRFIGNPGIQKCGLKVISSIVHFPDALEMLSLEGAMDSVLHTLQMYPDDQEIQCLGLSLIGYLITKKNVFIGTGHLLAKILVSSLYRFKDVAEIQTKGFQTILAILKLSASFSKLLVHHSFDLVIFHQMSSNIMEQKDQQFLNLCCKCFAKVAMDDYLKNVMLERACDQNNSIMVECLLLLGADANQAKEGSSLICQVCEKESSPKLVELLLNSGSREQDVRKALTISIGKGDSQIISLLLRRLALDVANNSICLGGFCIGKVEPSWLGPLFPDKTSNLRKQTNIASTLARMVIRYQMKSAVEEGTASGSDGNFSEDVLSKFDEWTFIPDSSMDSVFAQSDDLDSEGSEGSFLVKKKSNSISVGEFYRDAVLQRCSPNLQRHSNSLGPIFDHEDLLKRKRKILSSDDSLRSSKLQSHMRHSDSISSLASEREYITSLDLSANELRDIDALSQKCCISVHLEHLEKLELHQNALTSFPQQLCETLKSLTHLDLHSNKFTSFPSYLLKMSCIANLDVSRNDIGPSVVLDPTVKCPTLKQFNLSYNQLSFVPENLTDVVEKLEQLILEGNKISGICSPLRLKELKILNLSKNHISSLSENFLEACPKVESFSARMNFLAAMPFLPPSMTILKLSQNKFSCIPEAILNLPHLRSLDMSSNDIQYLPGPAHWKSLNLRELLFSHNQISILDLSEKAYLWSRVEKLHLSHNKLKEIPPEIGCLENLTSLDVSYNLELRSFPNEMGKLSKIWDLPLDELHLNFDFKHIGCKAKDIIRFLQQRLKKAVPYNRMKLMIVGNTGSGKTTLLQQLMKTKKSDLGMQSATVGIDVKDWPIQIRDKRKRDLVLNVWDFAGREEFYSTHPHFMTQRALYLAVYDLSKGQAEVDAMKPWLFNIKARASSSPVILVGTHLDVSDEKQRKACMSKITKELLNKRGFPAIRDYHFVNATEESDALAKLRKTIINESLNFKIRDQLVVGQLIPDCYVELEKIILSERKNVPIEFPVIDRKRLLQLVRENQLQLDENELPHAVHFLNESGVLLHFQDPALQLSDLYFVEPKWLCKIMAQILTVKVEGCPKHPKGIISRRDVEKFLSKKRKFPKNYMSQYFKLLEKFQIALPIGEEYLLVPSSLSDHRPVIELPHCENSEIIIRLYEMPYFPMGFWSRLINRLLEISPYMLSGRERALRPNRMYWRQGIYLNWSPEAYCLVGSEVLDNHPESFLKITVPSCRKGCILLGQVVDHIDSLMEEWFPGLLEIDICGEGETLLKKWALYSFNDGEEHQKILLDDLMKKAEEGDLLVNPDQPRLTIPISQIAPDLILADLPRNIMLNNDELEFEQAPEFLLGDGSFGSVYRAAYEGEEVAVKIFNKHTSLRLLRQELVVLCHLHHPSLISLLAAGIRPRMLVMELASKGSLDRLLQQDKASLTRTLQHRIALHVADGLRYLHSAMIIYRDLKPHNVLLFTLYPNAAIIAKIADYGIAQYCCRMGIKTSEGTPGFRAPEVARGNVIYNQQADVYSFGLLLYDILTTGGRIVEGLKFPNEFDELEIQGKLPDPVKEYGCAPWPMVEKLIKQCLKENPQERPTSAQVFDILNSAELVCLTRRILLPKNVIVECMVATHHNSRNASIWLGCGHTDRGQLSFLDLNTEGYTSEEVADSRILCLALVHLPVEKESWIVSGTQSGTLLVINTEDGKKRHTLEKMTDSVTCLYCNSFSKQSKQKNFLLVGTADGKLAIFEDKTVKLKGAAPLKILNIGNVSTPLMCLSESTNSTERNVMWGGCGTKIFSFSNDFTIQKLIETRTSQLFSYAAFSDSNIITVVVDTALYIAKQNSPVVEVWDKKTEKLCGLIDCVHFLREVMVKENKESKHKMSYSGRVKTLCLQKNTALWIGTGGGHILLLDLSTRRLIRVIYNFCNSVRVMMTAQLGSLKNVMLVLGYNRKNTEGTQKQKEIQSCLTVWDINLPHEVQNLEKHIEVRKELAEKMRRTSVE
Chain of MAP kinase-interacting serine/threonine-protein kinase 2 (Q9HBH9 whole entry): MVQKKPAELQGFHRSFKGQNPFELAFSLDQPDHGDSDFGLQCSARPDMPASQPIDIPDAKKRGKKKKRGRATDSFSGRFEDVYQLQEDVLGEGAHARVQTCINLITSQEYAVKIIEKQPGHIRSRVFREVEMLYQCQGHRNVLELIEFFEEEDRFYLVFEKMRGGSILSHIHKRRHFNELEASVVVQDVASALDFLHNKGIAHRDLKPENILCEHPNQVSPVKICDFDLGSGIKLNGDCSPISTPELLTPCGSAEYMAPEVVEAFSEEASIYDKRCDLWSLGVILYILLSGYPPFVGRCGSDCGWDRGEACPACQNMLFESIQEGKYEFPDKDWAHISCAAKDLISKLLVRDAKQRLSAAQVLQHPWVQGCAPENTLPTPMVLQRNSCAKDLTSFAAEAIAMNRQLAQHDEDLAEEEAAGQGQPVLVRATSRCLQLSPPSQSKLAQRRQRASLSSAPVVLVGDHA
Chain of Serine/threonine-protein kinase 32B (Q9NY57 whole entry): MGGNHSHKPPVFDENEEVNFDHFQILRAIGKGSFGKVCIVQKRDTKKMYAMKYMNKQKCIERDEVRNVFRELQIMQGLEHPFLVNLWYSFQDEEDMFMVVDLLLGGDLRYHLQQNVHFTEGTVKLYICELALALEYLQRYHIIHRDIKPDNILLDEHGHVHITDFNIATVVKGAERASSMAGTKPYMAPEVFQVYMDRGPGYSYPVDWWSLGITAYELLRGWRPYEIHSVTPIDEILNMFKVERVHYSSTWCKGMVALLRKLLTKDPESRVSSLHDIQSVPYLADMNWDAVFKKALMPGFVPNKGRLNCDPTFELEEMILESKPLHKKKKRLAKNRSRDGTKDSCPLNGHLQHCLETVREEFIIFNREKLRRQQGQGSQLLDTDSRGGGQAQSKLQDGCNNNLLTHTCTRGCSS

Compound	IC50 [1] [µM]	IC50 [2] [µM]	IC50 [3] [µM]	IC50 [4] [µM]	IC50 [5] [µM]	Kinetic_solubility [7] [µM]	Peff [8]	% control [9] [%]	IC50 [14] [µM]	IC50 [17] [µM]	also measured
Cc1nn(CC(F)(F)F)cc1Nc1nccc(NCCCNC(=O)C2CCC2)n1	> 10	> 10	> 10	> 10	2.87	174.6	2.39 10^-6 cm/s	60			IC50 [6]: > 10 µM
Cc1nn(CC(F)(F)F)cc1Nc1ncc(C2CC2)c(NCCc2c[nH]cn2)n1	> 10	> 10	> 10	> 10		171	3.89 10^-7 cm/s	59			IC50 [10]: 4.4 µM; IC50 [11]: 0.089 µM; IC50 [12]: 1.12 µM; IC50 [13]: > 10 µM
Cc1nn(CC(F)(F)F)cc1Nc1ncc(Br)c(NCc2ccc(S(N)(=O)=O)cc2)n1	> 10	> 10	> 10	0.339	1.37	176.9			0.037	> 10	IC50 [15]: 0.552 µM; IC50 [16]: > 10 µM; Peff ([8]; BLD = below limit of detection): Bld
NS(=O)(=O)c1ccc(CNc2ccnc(Nc3cccc(CN4CCOCC4)c3)n2)cc1	> 10	> 10	> 10	> 10			4.56 10^-7 cm/s		2.74	5.06	IC50 [18]: 0.091 µM; IC50 [19]: 0.276 µM; IC50 [20]: > 10 µM; IC50 [21]: > 10 µM; Kinetic solubility [7]: 176 µM; % control [22]: 54%
